Compound activity as filed in PubChem BioAssay.
Only some compounds are listed: those with a hit (about 1.9% of all), similar ones and a draw of the others.
ARFGAP1 inhibitor = inhibitors of rat ARFGAP1 GAP activity, primary screen, biochemical, fluorescence polarization, GDP tracer. ADP-ribosylation factor GTPase-activating protein 1 (Rattus norvegicus), Q62848. Arfgap1-stimulated ARF1 GTP hydrolysis, GDP FP detection. inhibition, % at 16.5 µM. 360,000 compounds, 0.26% hits;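 active = inhibition above a per-plate limit, mean inhibition of low control wells plus 3 SD, cut at about 25% in these data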;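 note: 0% = DMSO wells with enzyme and 100% = wells lacking Arfgap1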
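Material – truncated rat Arfgap1 GAP domain · Buffer or medium – HEPES-based buffer, pH 7.5 · Reagent – human ARF1(Δ1-17)-GTP substrate · Dosing – 16.5 µM single point, 1.26% DMSO · Schedule – GTP hydrolysis reaction 2 h at 25 °C · Technique – GDP detection by fluorescence polarization · Benchmarks – No-Arfgap1 wells (100%) versus DMSO full-reaction wells (0%) · Repeats – single replicate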
PLCg1 inh = PLC-gamma1 enzyme inhibitors, primary screen, biochemical, fluorescence, purified enzyme; fluorogenic substrate; 1-phosphatidylinositol 4,5-bisphosphate phosphodiesterase gamma-1 (Homo sapiens), P19174; 370,000 compounds, 0.84% hits; AID 720700, 2013; inhibition, % at 12.2 µM; in the data active = inhibition above about 9.5%
Target sequence (P19174 whole entry, looked up): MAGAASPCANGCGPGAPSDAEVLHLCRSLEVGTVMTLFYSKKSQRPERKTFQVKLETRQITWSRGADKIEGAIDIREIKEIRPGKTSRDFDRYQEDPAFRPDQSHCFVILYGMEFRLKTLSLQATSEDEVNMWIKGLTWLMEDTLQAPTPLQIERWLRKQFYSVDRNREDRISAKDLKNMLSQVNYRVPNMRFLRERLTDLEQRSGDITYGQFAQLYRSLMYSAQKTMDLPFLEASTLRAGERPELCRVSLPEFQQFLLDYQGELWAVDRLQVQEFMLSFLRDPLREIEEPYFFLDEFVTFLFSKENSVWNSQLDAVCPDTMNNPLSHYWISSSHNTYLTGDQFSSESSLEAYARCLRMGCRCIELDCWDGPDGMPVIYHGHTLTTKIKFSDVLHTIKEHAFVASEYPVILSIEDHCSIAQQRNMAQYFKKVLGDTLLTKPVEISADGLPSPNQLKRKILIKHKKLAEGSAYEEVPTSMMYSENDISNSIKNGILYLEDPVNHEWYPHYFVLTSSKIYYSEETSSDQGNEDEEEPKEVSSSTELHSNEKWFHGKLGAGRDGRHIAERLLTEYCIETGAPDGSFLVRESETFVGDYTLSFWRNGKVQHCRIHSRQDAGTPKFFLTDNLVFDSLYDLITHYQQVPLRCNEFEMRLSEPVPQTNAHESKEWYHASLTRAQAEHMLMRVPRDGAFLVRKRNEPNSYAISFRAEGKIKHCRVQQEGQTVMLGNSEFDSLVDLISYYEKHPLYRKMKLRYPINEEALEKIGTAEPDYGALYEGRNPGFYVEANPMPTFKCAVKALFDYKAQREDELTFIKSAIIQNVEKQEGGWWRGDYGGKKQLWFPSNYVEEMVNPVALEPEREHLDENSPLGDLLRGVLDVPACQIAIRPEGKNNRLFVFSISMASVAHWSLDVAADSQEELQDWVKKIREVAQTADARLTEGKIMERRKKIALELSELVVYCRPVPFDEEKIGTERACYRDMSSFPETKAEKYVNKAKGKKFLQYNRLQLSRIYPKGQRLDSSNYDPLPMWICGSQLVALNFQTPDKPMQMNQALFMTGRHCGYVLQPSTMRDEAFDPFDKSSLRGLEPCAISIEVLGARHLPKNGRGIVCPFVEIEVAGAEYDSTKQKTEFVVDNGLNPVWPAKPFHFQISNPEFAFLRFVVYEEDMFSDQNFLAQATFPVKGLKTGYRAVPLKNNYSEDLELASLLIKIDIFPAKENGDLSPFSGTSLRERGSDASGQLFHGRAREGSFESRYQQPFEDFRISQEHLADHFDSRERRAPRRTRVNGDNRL
sPLA2-III inh = human group III sPLA2 inhibitors, primary screen, biochemical, QFRET, BODIPY PC-A2 liposome substrate | 370,000 compounds, 0.56% hits | inhibition, % at 12.2 µM | QFRET BODIPY PC-A2 liposome hydrolysis, fluorescence | Group 3 secretory phospholipase A2 (Homo sapiens), Q9NZ20;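 active = inhibition above mean plus 3 SD of compounds lying within the high and low control bounds, cut at about 19% in these data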;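 note: 0% = median of test compound wells and 100% = no enzyme DMSO wells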
ASAP1 inh = inhibitors of human ASAP1 ArfGAP activity, primary screen, biochemical, fluorescence polarization. inhibition, % at 16.5 µM. 360,000 compounds, 0.19% hits. Arf-GAP with SH3 domain, ANK repeat and PH domain-containing protein 1 (Homo sapiens), …. ASAP1-stimulated ARF1 GTP hydrolysis, GDP FP detection; in the data active = inhibition above about 25%;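 note: 0% = vehicle with enzyme and substrate and 100% = no enzyme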
PLCb3 inh = human PLC-beta3 inhibitors, primary screen, biochemical, fluorescence. Purified PLC-beta3, fluorogenic substrate. 370,000 compounds, 0.18% hits. inhibition, % at 12.2 µM. AID 720704, 2013;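 note: 0% = median of compound wells on plate and 100% = full blocker control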
PLCg1 ctr = PLC-gamma1 enzyme inhibitors, counter-screen for PLC-beta3 inhibitor project, biochemical, fluorescence; shares compounds with PLCg1 inh; purified PLC-gamma1, fluorogenic substrate; inhibition, % at 12.3 µM; 3,300 compounds, 3.1% hits; AID 743258, 2014; in the data active = inhibition above about 9.5%
PLCbeta3 conf = PLC-beta3 inhibitor confirmation, biochemical, fluorescence, purified enzyme; shares compounds with PLCg1 inh; fluorogenic substrate fluorescence; inhibition, % at 12.3 µM; 3,300 compounds, 1% hits
* hit, by the source's call; i = inactive; x = no result shown. Cut-off read from the data, not from the text of the source, unless noted: active = inhibition above about 11%; inactive = the rest.

SMILES	ARFGAP1 inhibitor	PLCg1 inh	sPLA2-III inh	ASAP1 inh	PLCb3 inh	PLCg1 ctr	PLCbeta3 conf
O=C(CSc1nc2ccccc2c(=O)n1-c1ccc(Cl)c(Cl)c1)Nc1ccc2c(c1)CCC2	-9	11*	8	2	4	-7	-4
COc1cccc(C(=O)Nc2ccc3c(c2)OC[C@H](C)N(CCc2ccccc2)C[C@@H](C)[C@@H](OC)CN(C)C3=O)c1	-3	1	-5	-4	-1	x	x
COc1cc(NC(=O)C2CCN(c3nnc(-n4cccc4)s3)CC2)cc(OC)c1	x	3	-24	x	-1	x	x
OCC[C@@H]1C[C@@H](O)[C@H](O)[C@]2(CCCO2)O1	4	12*	7	11	6	-8	-4
O=C(CSc1nnc(Cc2cccs2)n1-c1ccccc1)Nc1ccccc1-c1ccccc1	x	2	-6	x	-1	x	x
O=C(c1cnc2c(c1)COc1ccc(Cl)cc1-2)c1ccccc1O	6	12*	8	-12	2	-25	-24
COC(=O)C[C@@H]1CC[C@@H]2[C@@H](COc3ccc(NS(=O)(=O)c4ccc(F)cc4)cc3C(=O)N2C)O1	x	1	5	x	0	x	x
O=Cc1cc(N=Nc2ccc(S(=O)(=O)O)cc2)ccc1O	-5	14*	1	4	-8	16*	0
O=C(c1nnsc1S(=O)(=O)c1ccc(Cl)cc1)N1CCOCC1	1	18*	-1	-3	7	9	0
Cc1cccc(N2CCN(C(=O)c3ccc4ncsc4c3)CC2)c1C	3	12*	7	4	3	-8	-26
Cc1cccc(/C=N/n2c(-c3ccco3)n[nH]c2=S)c1	-7	-2	16	-16	-7	x	x
Brc1ccccc1C1Cc2nnccc2CN1 (stereo not given)	17	-3	-1	-8	-1	x	x
CC1=NN(c2ccc(N)cc2)C(=O)C1	23	-6	0	9	-9	x	x
CCC(C)N1CC23C=CC(O2)C(C(=O)OCc2ccccc2)C3C1=O (stereo not given)	2	4	9	-6	14*	-4	-1
COC1=C[C@H](C(=O)NCCOC(C)=O)[C@H](C)[C@@H](c2ccccc2)CC1=O	x	-5	3	x	-7	x	x
COCCCNc1oc(/C=C/c2ccccc2)nc1C#N	14	i	-1	7	i	x	x
C=CC[C@H](CC(=O)OC(C)(C)C)C(=O)OC[C@@H]1CCCN1C(=O)[C@@H](CC=C)CC(=O)NCCO	5	9.8*	6	8	3	-9	-1
CCOc1ccc(C(=O)Oc2cc(C)[nH]c(=O)c2[N+](=O)[O-])cc1OCC	16	10*	9	4	2	6	4
O=C1CN(C(=O)c2ccccc2F)C(c2ccccc2)c2cc(Cl)ccc2N1 (stereo not given)	5	10*	-1	12	-5	-4	0
OCC1(Cc2cccc(Cl)c2)CCCN(Cc2sc(N3CCCC3)nc2Cl)C1 (stereo not given)	1	13*	-3	9	-2	0	-28
CCOC(=O)[C@]12CCCCC/C=C\1N(Cc1ccc(OC)cc1)C(=O)[C@H]2CC(=O)NCc1cccs1	x	9.5*	-9	x	4	-4	2
CCCCCCCCN1C(=O)[C@@H](CC(=O)NCc2ccc(OC)c(OC)c2)C[C@@]2(C(=O)OC)C1=C[C@H](C(C)C)O[C@@H]2C1CC1	x	-1	-18	x	7	x	x
O=C(NCCN1CCC(Cc2ccccc2)CC1)C1CCCN(S(=O)(=O)c2ccc(Cl)s2)C1 (stereo not given)	x	8	-24	x	5	x	x
CC1(C)CC(C2N3CC4(C)CN2CC(C)(C3)C4=O)CCO1 (stereo not given)	1	13*	0	9	0	-6	-2
COC(=O)c1cccc(OC[C@@H](O)CN2CCC(C(O)(c3ccccc3)c3ccccc3)CC2)c1	x	11*	-20	x	9	7	-4
SMILES	ARFGAP1 inhibitor	PLCg1 inh	sPLA2-III inh	ASAP1 inh	PLCb3 inh	PLCg1 ctr	PLCbeta3 conf
CC(C)CC(COCc1cccc(C(F)(F)F)c1)N1CCN(C(=O)c2cccc(C(F)(F)F)c2)CCC1=O (stereo not given)	-2	9.6*	-3	3	5	1	2
COC[C@H]1CCCN1c1ccc2c(c1)O[C@H]1CCN(C1)S2(=O)=O	x	1	-2	x	3	x	x
COc1ccc(S(=O)(=O)N2CCCCC2)cc1N(C)S(=O)(=O)c1ccccc1	5	6	-2	-8	-5	x	x
Fc1ccc(-c2cc(-c3nnc4sc(-c5cccs5)nn34)[nH]n2)cc1	x	-4	-15	x	-3	x	x
O=C(Nc1ccccc1)C1CCN(C(=O)c2ccccc2)CC1	-14	7	6	7	12*	-8	-4
COc1ccc(C(C(=O)N(C)C2CCCC2)N(Cc2ccc(F)cc2)C(=O)c2cc(C)[nH]n2)cc1OC (stereo not given)	x	5	-4	x	2	x	x
Cc1cccc(C(=O)Nc2ccc3c(c2)C(=O)NC3=O)c1	10	-478	-3	-7	i	x	x
Cc1ccccc1NC(=S)NCCc1ccccc1	0	3	11	9	1	x	x
O=C1C=C(O)c2c(O)cc(O)c(O)c2C1=O	-21	31*	12	-9	15*	6	1
C[C@@H]1CCC[C@@]2(O[C@@H](CCO)C[C@H](O)[C@H]2O)O1	16	12*	11	9	9	-6	-2
COC(=O)C1CN(Cc2cn(CCC3OCCO3)nn2)CCS(=O)(=O)N1Cc1ccc(OC)cc1 (stereo not given)	x	-1	7	x	1	x	x
CC1(C)Oc2ccc(C(=O)NC3CCCC3)cc2NC1=O	x	0	3	x	2	x	x
CCN1C/C(=C\c2cccc([N+](=O)[O-])c2)C(=O)/C(=C/c2cccc([N+](=O)[O-])c2)C1	6	12*	0	15	6	1	0
CCOc1cc(NC(=O)C(C)C)c(OCC)cc1NC(=O)Nc1ccccc1	-4	-1	-2	9	-8	x	x
